Source: ChEMBL document CHEMBL1157851, “Design and synthesis of novel 3,4-disubstituted pyrazoles for nanomedicine applications against malignant gliomas” (Eur J Med Chem, 2010)

Assay: Cytotoxicity against human U87MG cells after 24 hrs by MTT assay
Format: functional, cell-based, U-87MG ATCC
Conditions: U-87 MG
How it was run: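 U87MG human glioblastoma cells were grown in EMEM with 10% FBS and 1% penicillin–streptomycin at 37 °C under humidified 5% CO₂, then seeded at 2 × 10³ cells/well. At about 50% confluence, cells were exposed to compounds at various concentrations (10 mmol/L DMSO stocks; DMSO control) for 24 h. MTT was then added for 3 h at 37 °C, formazan was dissolved in DMSO, and A540 was read. IC50 values are means of three experiments.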

| Structure (SMILES) | IC50 [µM] |
| --- | --- |
| COc1ccccc1C(=O)Nc1cn(-c2ccccc2)nc1-c1ccccc1 | 81 |
| Cn1cc(NC(=O)CCCCCCCCCCCN)c(-c2ccccn2)n1 | 90 |
| Cn1cc(NC(=O)CCCCCCCCCCO)c(-c2ccccn2)n1 | > 150 |
| COc1ccccc1C(=O)Nc1cn(C)nc1-c1ccccn1 | 130 |
| CCCCCCCCCCCC(=O)Nc1cn(C)nc1-c1ccccn1 | > 150 |
| C[C@H](N)C(=O)Nc1cn(C)nc1-c1ccccn1 | > 150 |
| Cn1cc(NC(=O)CCCCCCCCCCS)c(-c2ccccn2)n1 | > 150 |
| O=C(CCCCCCCCCCO)Nc1cn(-c2ccccc2)nc1-c1ccccc1 | > 150 |
| Cn1cc(NC(=O)c2ccccc2)c(-c2ccccn2)n1 | > 150 |
| CCCCCCCCCCCC(=O)Nc1cn(-c2ccccc2)nc1-c1ccccc1 | 81 |
| C[C@H](N)C(=O)Nc1cn(-c2ccccc2)nc1-c1ccccc1 | > 150 |
| O=C(CCCCCCCCCCS)Nc1cn(-c2ccccc2)nc1-c1ccccc1 | 90 |
| NCCCCCCCCCCCC(=O)Nc1cn(-c2ccccc2)nc1-c1ccccc1 | 77 |
| O=C(Nc1cn(-c2ccccc2)nc1-c1ccccc1)c1ccccc1 | > 150 |
